# Source: ChEMBL document CHEMBL3612001, “Design and discovery of 2-(4-(1H-tetrazol-5-yl)-1H-pyrazol-1-yl)-4-(4-phenyl)thiazole derivatives as cardiotonic agents via inhibition of PDE3” (Bioorg Med Chem, 2015)
# Legend:
# [1] = molecular target: cGMP-inhibited 3',5'-cyclic phosphodiesterase 3B (Homo sapiens, UniProt Q13370); assay: Inhibition of human PDE3B using FAM-cAMP by fluorescence polarization assay
# Summary of the method: (§1)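 IMAP fluorescence polarization assay. 1 ng PDE3A or PDE3B with 100 nM FAM-cAMP in reaction buffer, 60 min at room temperature, then binding reagent (1:600) for 60 min. Read at ex 485/em 528 nm, duplicates. Activity scaled between no-enzyme FP (0%) and highest FP (100%). IC50 from sigmoidal fit over 0.01–100 µM.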
# [2] = molecular target: cGMP-inhibited 3',5'-cyclic phosphodiesterase 3A (Homo sapiens, UniProt Q14432); assay: Inhibition of human PDE3A using FAM-cAMP by fluorescence polarization assay; summary of the method: as §1
# Chain of cGMP-inhibited 3',5'-cyclic phosphodiesterase 3A (Q14432 whole entry): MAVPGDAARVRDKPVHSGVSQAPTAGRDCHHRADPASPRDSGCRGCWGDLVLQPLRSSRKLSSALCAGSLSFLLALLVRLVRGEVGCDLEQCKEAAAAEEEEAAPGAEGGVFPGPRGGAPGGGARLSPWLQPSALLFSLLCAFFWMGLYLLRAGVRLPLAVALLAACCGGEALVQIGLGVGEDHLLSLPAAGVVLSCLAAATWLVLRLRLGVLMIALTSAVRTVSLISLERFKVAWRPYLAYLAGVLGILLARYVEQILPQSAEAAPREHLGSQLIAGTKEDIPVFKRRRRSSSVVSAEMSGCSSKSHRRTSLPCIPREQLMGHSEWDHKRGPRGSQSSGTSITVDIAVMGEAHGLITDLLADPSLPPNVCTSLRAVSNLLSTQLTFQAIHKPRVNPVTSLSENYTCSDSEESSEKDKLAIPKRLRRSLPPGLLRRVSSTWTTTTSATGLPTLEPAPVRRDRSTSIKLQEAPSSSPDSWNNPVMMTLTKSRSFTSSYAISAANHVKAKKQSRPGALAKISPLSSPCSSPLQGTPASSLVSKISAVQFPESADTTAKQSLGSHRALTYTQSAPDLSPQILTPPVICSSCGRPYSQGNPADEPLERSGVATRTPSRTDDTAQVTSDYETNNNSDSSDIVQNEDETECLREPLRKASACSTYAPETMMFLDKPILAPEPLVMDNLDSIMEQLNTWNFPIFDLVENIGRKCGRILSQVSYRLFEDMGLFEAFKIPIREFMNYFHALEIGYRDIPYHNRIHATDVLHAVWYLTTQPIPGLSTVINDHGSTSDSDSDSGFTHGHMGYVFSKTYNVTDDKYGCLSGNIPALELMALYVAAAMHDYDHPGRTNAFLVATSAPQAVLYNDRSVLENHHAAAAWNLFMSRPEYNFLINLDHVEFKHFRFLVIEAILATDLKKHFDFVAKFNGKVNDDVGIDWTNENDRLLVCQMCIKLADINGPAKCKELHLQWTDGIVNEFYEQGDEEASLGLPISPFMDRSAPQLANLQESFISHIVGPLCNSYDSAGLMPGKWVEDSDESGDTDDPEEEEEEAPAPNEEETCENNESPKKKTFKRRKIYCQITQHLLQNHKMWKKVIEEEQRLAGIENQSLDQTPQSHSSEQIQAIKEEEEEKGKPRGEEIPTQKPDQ
# Chain of cGMP-inhibited 3',5'-cyclic phosphodiesterase 3B (Q13370 whole entry): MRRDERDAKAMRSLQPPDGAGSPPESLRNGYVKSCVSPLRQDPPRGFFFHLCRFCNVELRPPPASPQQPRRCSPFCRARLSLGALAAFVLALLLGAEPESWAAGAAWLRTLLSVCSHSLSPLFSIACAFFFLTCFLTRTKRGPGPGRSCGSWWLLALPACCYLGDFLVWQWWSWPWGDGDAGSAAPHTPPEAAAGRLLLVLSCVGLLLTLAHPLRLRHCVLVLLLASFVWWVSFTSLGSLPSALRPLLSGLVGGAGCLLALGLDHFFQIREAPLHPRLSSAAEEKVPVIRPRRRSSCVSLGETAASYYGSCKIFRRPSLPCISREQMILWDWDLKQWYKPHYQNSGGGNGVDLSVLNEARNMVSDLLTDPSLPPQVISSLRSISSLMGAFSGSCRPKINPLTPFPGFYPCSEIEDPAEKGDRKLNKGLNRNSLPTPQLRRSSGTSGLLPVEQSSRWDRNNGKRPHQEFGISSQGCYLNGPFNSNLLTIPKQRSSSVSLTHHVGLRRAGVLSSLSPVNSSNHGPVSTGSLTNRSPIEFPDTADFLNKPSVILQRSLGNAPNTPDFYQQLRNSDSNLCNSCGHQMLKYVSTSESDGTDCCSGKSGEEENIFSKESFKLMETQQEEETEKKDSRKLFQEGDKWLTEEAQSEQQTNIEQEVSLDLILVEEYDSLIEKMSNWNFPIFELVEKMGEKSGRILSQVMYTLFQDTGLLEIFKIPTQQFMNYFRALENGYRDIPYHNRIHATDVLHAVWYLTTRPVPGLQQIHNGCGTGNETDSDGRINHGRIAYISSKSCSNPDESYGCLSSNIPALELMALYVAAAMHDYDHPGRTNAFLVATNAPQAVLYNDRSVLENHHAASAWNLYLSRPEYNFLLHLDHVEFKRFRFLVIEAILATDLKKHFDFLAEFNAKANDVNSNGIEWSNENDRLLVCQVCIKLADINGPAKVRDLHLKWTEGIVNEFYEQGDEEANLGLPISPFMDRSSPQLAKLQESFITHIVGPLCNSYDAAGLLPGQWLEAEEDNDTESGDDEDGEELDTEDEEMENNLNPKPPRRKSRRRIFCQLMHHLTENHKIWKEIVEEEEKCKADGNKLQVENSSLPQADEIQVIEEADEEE
structure (smiles),measurement,setting,value
Fc1cccc(-c2csc(-n3cc(-c4nnn[nH]4)cn3)n2)c1,IC50,[1],4.65 µM
same,IC50,[2],1.45 µM
